Tests used:
[1] = system: Escherichia coli; experiment: Ratio of Kcat to Km for Escherichia coli beta-lactamase VIM-1 by spectrophotometry
[2] = system: Escherichia coli; experiment: Activity of Escherichia coli beta-lactamase VIM-1 by spectrophotometry
[3] = system: CO[C@@]1(NC(=O)C(C(=O)O)c2ccc(O)cc2)C(=O)N2C(C(=O)O)=C(CSc3nnnn3C)CO[C@@H]21; experiment: (§1) Ratio of Kcat to Km for Pseudomonas aeruginosa beta-lactamase VIM-7 by spectrophotometry; conditions: 07-406
Summary of the method: (§2)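 Recombinant enzyme was expressed in E. coli BL21(DE3) from pET-26b and purified from the periplasm to >99%, with concentration taken from A280. Hydrolysis was followed spectrophotometrically at 25°C in 50 mM sodium cacodylate pH 7.0 with 100 μM ZnCl2 and 0.1 mg/ml BSA. Km and kcat came from initial velocity versus substrate concentration. Some Km values were taken as competitive Ki against nitrocefin reporter.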

[4] = system: CCN1CCN(C(=O)N[C@@H](C(=O)N[C@@H]2C(=O)N3[C@@H]2SC(C)(C)[C@@H]3C(=O)O)c2ccccc2)C(=O)C1=O; experiment: as §1; conditions: 07-406; summary of the method: as §2
[5] = system: CC(=O)OCC1=C(C(=O)O)N2C(=O)[C@@H](NC(=O)Cc3cccs3)[C@H]2SC1; experiment: as §1; conditions: 07-406; summary of the method: as §2
[6] = system: CC1(C)[C@H](C(=O)O)N2C(=O)C[C@H]2S1(=O)=O; experiment: as §1; conditions: 07-406; summary of the method: as §2
[7] = system: C[C@@H](O)[C@H]1C(=O)N2C(C(=O)O)=C(SCCNC=N)C[C@H]12; experiment: as §1; conditions: 07-406; summary of the method: as §2
[8] = system: C[C@]1(Cn2ccnn2)[C@H](C(=O)O)N2C(=O)C[C@H]2S1(=O)=O; experiment: as §1; conditions: 07-406; summary of the method: as §2
[9] = system: C[C@@H](O)[C@H]1C(=O)N2C(C(=O)O)=C(S[C@@H]3CN[C@H](C(=O)Nc4cccc(C(=O)O)c4)C3)[C@H](C)[C@H]12; experiment: as §1; conditions: 07-406; summary of the method: as §2
[10] = system: CC(C)(O/N=C(\C(=O)N[C@@H]1C(=O)N2C(C(=O)[O-])=C(C[n+]3ccccc3)CS[C@H]12)c1csc(N)n1)C(=O)O; experiment: as §1; conditions: 07-406; summary of the method: as §2
[11] = system: Cc1onc(-c2ccccc2Cl)c1C(=O)N[C@@H]1C(=O)N2[C@@H]1SC(C)(C)[C@@H]2C(=O)O; experiment: as §1; conditions: 07-406; summary of the method: as §2
[12] = system: CO/N=C(\C(=O)N[C@@H]1C(=O)N2C(C(=O)O)=C(COC(C)=O)CS[C@H]12)c1csc(N)n1; experiment: as §1; conditions: 07-406; summary of the method: as §2
[13] = system: CC1(C)S[C@@H]2[C@H](NC(=O)C(C(=O)O)c3ccccc3)C(=O)N2[C@H]1C(=O)O; experiment: as §1; conditions: 07-406; summary of the method: as §2
[14] = system: CC1(C)S[C@@H]2[C@H](NC(=O)[C@H](NC(=O)N3CCNC3=O)c3ccccc3)C(=O)N2[C@H]1C(=O)O; experiment: as §1; conditions: 07-406; summary of the method: as §2
[15] = system: CC1(C)S[C@@H]2[C@H](NC(=O)Cc3ccccc3)C(=O)N2[C@H]1C(=O)O; experiment: as §1; conditions: 07-406; summary of the method: as §2
[16] = system: CC1(C)S[C@@H]2[C@H](NC(=O)[C@H](N)c3ccccc3)C(=O)N2[C@H]1C(=O)O; experiment: as §1; conditions: 07-406; summary of the method: as §2
[17] = system: O=C(Cc1cccs1)N[C@@H]1C(=O)N2C(C(=O)O)=C(/C=C/c3ccc([N+](=O)[O-])cc3[N+](=O)[O-])CS[C@H]12; experiment: as §1; conditions: 07-406; summary of the method: as §2
[18] = system: CO[C@@]1(NC(=O)Cc2cccs2)C(=O)N2C(C(=O)O)=C(COC(N)=O)CS[C@@H]21; experiment: as §1; conditions: 07-406; summary of the method: as §2
[19] = system: CO/N=C(\C(=O)N[C@@H]1C(=O)N2C(C(=O)O)=C(COC(N)=O)CS[C@H]12)c1ccco1; experiment: as §1; conditions: 07-406; summary of the method: as §2
[20] = system: O=C(O)[C@H]1/C(=C/CO)O[C@@H]2CC(=O)N21; experiment: as §1; conditions: 07-406; summary of the method: as §2
[21] = system: O=C(Cc1cccs1)N[C@@H]1C(=O)N2C(C(=O)[O-])=C(C[n+]3ccccc3)CS[C@H]12; experiment: as §1; conditions: 07-406; summary of the method: as §2
[22] = system: CO/N=C(\C(=O)N[C@@H]1C(=O)N2C(C(=O)[O-])=C(C[N+]3(C)CCCC3)CS[C@H]12)c1csc(N)n1; experiment: as §1; conditions: 07-406; summary of the method: as §2
[23] = system: C[C@@H](O)[C@H]1C(=O)N2C(C(=O)O)=C(S[C@@H]3CN[C@H](C(=O)N(C)C)C3)[C@H](C)[C@H]12; experiment: as §1; conditions: 07-406; summary of the method: as §2
[24] = system: CO[C@@]1(NC(=O)C(C(=O)O)c2ccc(O)cc2)C(=O)N2C(C(=O)O)=C(CSc3nnnn3C)CO[C@@H]21; experiment: (§3) Activity of Pseudomonas aeruginosa beta-lactamase VIM-7 by spectrophotometry; conditions: 07-406; summary of the method: as §2
[25] = system: CCN1CCN(C(=O)N[C@@H](C(=O)N[C@@H]2C(=O)N3[C@@H]2SC(C)(C)[C@@H]3C(=O)O)c2ccccc2)C(=O)C1=O; experiment: as §3; conditions: 07-406; summary of the method: as §2
[26] = system: CC(=O)OCC1=C(C(=O)O)N2C(=O)[C@@H](NC(=O)Cc3cccs3)[C@H]2SC1; experiment: as §3; conditions: 07-406; summary of the method: as §2
[27] = system: CC1(C)[C@H](C(=O)O)N2C(=O)C[C@H]2S1(=O)=O; experiment: as §3; conditions: 07-406; summary of the method: as §2
[28] = system: C[C@H]1[C@H](NC(=O)/C(=N\OC(C)(C)C(=O)O)c2csc(N)n2)C(=O)N1S(=O)(=O)O; experiment: as §3; conditions: 07-406; summary of the method: as §2
[29] = system: C[C@@H](O)[C@H]1C(=O)N2C(C(=O)O)=C(SCCNC=N)C[C@H]12; experiment: as §3; conditions: 07-406; summary of the method: as §2
[30] = system: C[C@]1(Cn2ccnn2)[C@H](C(=O)O)N2C(=O)C[C@H]2S1(=O)=O; experiment: as §3; conditions: 07-406; summary of the method: as §2
[31] = system: C[C@@H](O)[C@H]1C(=O)N2C(C(=O)O)=C(S[C@@H]3CN[C@H](C(=O)Nc4cccc(C(=O)O)c4)C3)[C@H](C)[C@H]12; experiment: as §3; conditions: 07-406; summary of the method: as §2
[32] = system: CC(C)(O/N=C(\C(=O)N[C@@H]1C(=O)N2C(C(=O)[O-])=C(C[n+]3ccccc3)CS[C@H]12)c1csc(N)n1)C(=O)O; experiment: as §3; conditions: 07-406; summary of the method: as §2
[33] = system: Cc1onc(-c2ccccc2Cl)c1C(=O)N[C@@H]1C(=O)N2[C@@H]1SC(C)(C)[C@@H]2C(=O)O; experiment: as §3; conditions: 07-406; summary of the method: as §2
[34] = system: CO/N=C(\C(=O)N[C@@H]1C(=O)N2C(C(=O)O)=C(COC(C)=O)CS[C@H]12)c1csc(N)n1; experiment: as §3; conditions: 07-406; summary of the method: as §2
[35] = system: CC1(C)S[C@@H]2[C@H](NC(=O)C(C(=O)O)c3ccccc3)C(=O)N2[C@H]1C(=O)O; experiment: as §3; conditions: 07-406; summary of the method: as §2
[36] = system: CC1(C)S[C@@H]2[C@H](NC(=O)[C@H](NC(=O)N3CCNC3=O)c3ccccc3)C(=O)N2[C@H]1C(=O)O; experiment: as §3; conditions: 07-406; summary of the method: as §2
[37] = system: CC1(C)S[C@@H]2[C@H](NC(=O)Cc3ccccc3)C(=O)N2[C@H]1C(=O)O; experiment: as §3; conditions: 07-406; summary of the method: as §2
[38] = system: CC1(C)S[C@@H]2[C@H](NC(=O)[C@H](N)c3ccccc3)C(=O)N2[C@H]1C(=O)O; experiment: as §3; conditions: 07-406; summary of the method: as §2
[39] = system: O=C(Cc1cccs1)N[C@@H]1C(=O)N2C(C(=O)O)=C(/C=C/c3ccc([N+](=O)[O-])cc3[N+](=O)[O-])CS[C@H]12; experiment: as §3; conditions: 07-406; summary of the method: as §2
[40] = system: CO[C@@]1(NC(=O)Cc2cccs2)C(=O)N2C(C(=O)O)=C(COC(N)=O)CS[C@@H]21; experiment: as §3; conditions: 07-406; summary of the method: as §2
[41] = system: CO/N=C(\C(=O)N[C@@H]1C(=O)N2C(C(=O)O)=C(COC(N)=O)CS[C@H]12)c1ccco1; experiment: as §3; conditions: 07-406; summary of the method: as §2
[42] = system: O=C(O)[C@H]1/C(=C/CO)O[C@@H]2CC(=O)N21; experiment: as §3; conditions: 07-406; summary of the method: as §2
[43] = system: O=C(Cc1cccs1)N[C@@H]1C(=O)N2C(C(=O)[O-])=C(C[n+]3ccccc3)CS[C@H]12; experiment: as §3; conditions: 07-406; summary of the method: as §2
[44] = system: CO/N=C(\C(=O)N[C@@H]1C(=O)N2C(C(=O)[O-])=C(C[N+]3(C)CCCC3)CS[C@H]12)c1csc(N)n1; experiment: as §3; conditions: 07-406; summary of the method: as §2
[45] = system: C[C@@H](O)[C@H]1C(=O)N2C(C(=O)O)=C(S[C@@H]3CN[C@H](C(=O)N(C)C)C3)[C@H](C)[C@H]12; experiment: as §3; conditions: 07-406; summary of the method: as §2

Metallo-b-lactamase (Pseudomonas aeruginosa), Q840P9, sequence (Q840P9 whole entry): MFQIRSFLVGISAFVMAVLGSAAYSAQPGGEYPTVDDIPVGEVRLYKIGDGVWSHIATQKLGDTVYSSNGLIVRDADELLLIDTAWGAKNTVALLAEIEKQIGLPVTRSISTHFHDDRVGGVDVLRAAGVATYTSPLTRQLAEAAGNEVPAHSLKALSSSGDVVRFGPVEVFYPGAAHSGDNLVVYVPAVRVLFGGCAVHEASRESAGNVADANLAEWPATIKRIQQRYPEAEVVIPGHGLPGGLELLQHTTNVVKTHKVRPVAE

CO[C@@]1(NC(=O)Cc2cccs2)C(=O)N2C(C(=O)O)=C(COC(N)=O)CS[C@@H]21
kcat/Km [1]: 200000 M⁻¹ s⁻¹
Km [2]: 130 µM
kcat [2]: 26 s⁻¹

C[C@@H](O)[C@H]1C(=O)N2C(C(=O)O)=C(SCCNC=N)C[C@H]12
kcat/Km [1]: 130000 M⁻¹ s⁻¹
Km [2]: 1.5 µM
kcat [2]: 0.2 s⁻¹

CC(=O)OCC1=C(C(=O)O)N2C(=O)[C@@H](NC(=O)Cc3cccs3)[C@H]2SC1
kcat/Km [1]: 5.1e+06 M⁻¹ s⁻¹
Km [2]: 55 µM
kcat [2]: 280 s⁻¹

C[C@]1(Cn2ccnn2)[C@H](C(=O)O)N2C(=O)C[C@H]2S1(=O)=O
kcat/Km [1]: 16000 M⁻¹ s⁻¹
Km [2]: 340 µM
kcat [2]: 5.3 s⁻¹

Metallo-b-lactamase (Pseudomonas aeruginosa), Q840P9
kcat/Km [3]: 3.1e+06 M⁻¹ s⁻¹
kcat/Km [4]: 5.4e+06 M⁻¹ s⁻¹
kcat/Km [5]: 4e+06 M⁻¹ s⁻¹
kcat/Km [6]: 150000 M⁻¹ s⁻¹
kcat/Km [7]: 3.7e+06 M⁻¹ s⁻¹
kcat/Km [8]: 19000 M⁻¹ s⁻¹
kcat/Km [9]: 290000 M⁻¹ s⁻¹
kcat/Km [10]: 12000 M⁻¹ s⁻¹
kcat/Km [11]: 2.9e+06 M⁻¹ s⁻¹
kcat/Km [12]: 2.6e+06 M⁻¹ s⁻¹
kcat/Km [13]: 1.4e+07 M⁻¹ s⁻¹
kcat/Km [14]: 1.2e+06 M⁻¹ s⁻¹
kcat/Km [15]: 2.5e+07 M⁻¹ s⁻¹
kcat/Km [16]: 1.3e+07 M⁻¹ s⁻¹
kcat/Km [17]: 2.6e+07 M⁻¹ s⁻¹
kcat/Km [18]: 150000 M⁻¹ s⁻¹
kcat/Km [19]: 550000 M⁻¹ s⁻¹
kcat/Km [20]: 2500 M⁻¹ s⁻¹
kcat/Km [21]: 720000 M⁻¹ s⁻¹
kcat/Km [22]: 9100 M⁻¹ s⁻¹
kcat/Km [23]: 1.1e+06 M⁻¹ s⁻¹
Km [24]: 75 µM
kcat [24]: 230 s⁻¹
Km [25]: 26 µM
kcat [25]: 140 s⁻¹
Km [26]: 45 µM
kcat [26]: 180 s⁻¹
Km [27]: 740 µM
kcat [27]: 110 s⁻¹
Km [28]: 2700 µM
Km [29]: 27 µM
kcat [29]: 100 s⁻¹
Km [30]: 3500 µM
kcat [30]: 68 s⁻¹
Km [31]: 28 µM
kcat [31]: 8 s⁻¹
Km [32]: 120 µM
kcat [32]: 1.4 s⁻¹
Km [33]: 860 µM
kcat [33]: 2500 s⁻¹
Km [34]: 22 µM
kcat [34]: 56 s⁻¹
Km [35]: 84 µM
kcat [35]: 1200 s⁻¹
Km [36]: 66 µM
kcat [36]: 78 s⁻¹
Km [37]: 17 µM
kcat [37]: 430 s⁻¹
Km [38]: 15 µM
kcat [38]: 190 s⁻¹
Km [39]: 58 µM
kcat [39]: 1500 s⁻¹
Km [40]: 68 µM
kcat [40]: 10 s⁻¹
Km [41]: 29 µM
kcat [41]: 16 s⁻¹
Km [42]: 940 µM
kcat [42]: 2.3 s⁻¹
Km [43]: 250 µM
kcat [43]: 180 s⁻¹
Km [44]: 580 µM
kcat [44]: 5.3 s⁻¹
Km [45]: 38 µM
kcat [45]: 42 s⁻¹
